Laboratory results published in ChEMBL document CHEMBL1133760, “4-(3-Chloro-4-methoxybenzyl)aminophthalazines: synthesis and inhibitory activity toward phosphodiesterase 5” (J Med Chem, 2000).
Where a name gives a salt, the structure may show the parent alone. Each block holds one compound with its values, some of them ahead of it.

How the values were obtained:
Sus scrofa = organism: Sus scrofa; assay: Vasorelaxant effect was evaluated on isolated porcine coronary arteries precontracted with PGF-2 alpha; type: functional
Method in brief: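 Endothelium-intact porcine coronary artery strips were held in Krebs-Henseleit (37 °C, pH 7.4, 95% O2-5% CO2) at 1 g resting tension. Endothelium was verified by 10^-8 M bradykinin relaxation after 50 mM KCl contraction. Strips were contracted with 10^-5 M PGF2α, then given cumulative compound additions. Relaxation was expressed as % of the PGF2α contraction. EC50 came from log concentration curves, as the mean of two experiments.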

[1] = Inhibition of phosphodiesterase 1 (PDE1) from porcine adrenal tissue, range 20.0-34.4; design: species or system Sus scrofa; conditions: in the assay text read “porcine aorta” for “porcine adrenal tissue”
Method in brief: (§1)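 Two-step radioisotopic PDE activity assay (modified) with 1 µM [3H]cGMP as substrate. Enzymes were isolated from porcine tissues, and PDE5 was purified by DEAE-Toyopearl 650S chromatography. Inhibitors were diluted from DMSO into assay buffer over 10^-10 to 10^-6 M, with 1% (v/v) DMSO final. IC50 came from log concentration-inhibition curves (at least four points), as the mean of three experiments.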

PDE II [2] = molecular target: T1, PDE II (Sus scrofa, UniProt F1SUV3); assay: Inhibition of phosphodiesterase 2 (PDE2) from porcine platelets, range 0.841-1.15; conditions: in the assay text read “porcine adrenal” for “porcine platelets”; method in brief: as §1
[3] = Pharmacokinetic parameter, tmax after 0.3 mg/kg po administration in rats; type: ADME, organism-based; design: dose 0.3 mg/kg, route oral; conditions: rat, in vivo
Method in brief: (§2)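 Rats received a 0.3 mg/kg dose intravenously or orally, with n = 4 per route. Plasma pharmacokinetic parameters were then derived.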

[4] = Pharmacokinetic parameter, Cmax (plasma conc.) after 0.3 mg/kg po administration in rats; type: ADME, organism-based; design: dose 0.3 mg/kg, route oral; conditions: rat; method in brief: as §2
[5] = Pharmacokinetic parameter, AUC (area under curve) after 0.3 mg/kg iv administration in rats; type: ADME, organism-based; design: dose 0.3 mg/kg, route intravenous; conditions: rat, in vivo; method in brief: as §2
[6] = Pharmacokinetic parameter, t1/2 after 0.3 mg/kg iv administration in rats; type: ADME, organism-based; design: dose 0.3 mg/kg, route intravenous; conditions: rat, in vivo; method in brief: as §2
[7] = Pharmacokinetic parameter, Bioavailability (F) after 0.3 mg/kg po administration in rats; type: ADME, organism-based; conditions: rat, in vivo, read-out: BA; method in brief: as §2
Phosphodiesterase 3A [8] = molecular target: T2, Phosphodiesterase 3A (Sus scrofa, UniProt Q9XSW7); assay: Inhibition of phosphodiesterase 3 (PDE3) from porcine platelets, range 11.4-26.9; method in brief: as §1
T2 sequence (Q9XSW7 whole entry): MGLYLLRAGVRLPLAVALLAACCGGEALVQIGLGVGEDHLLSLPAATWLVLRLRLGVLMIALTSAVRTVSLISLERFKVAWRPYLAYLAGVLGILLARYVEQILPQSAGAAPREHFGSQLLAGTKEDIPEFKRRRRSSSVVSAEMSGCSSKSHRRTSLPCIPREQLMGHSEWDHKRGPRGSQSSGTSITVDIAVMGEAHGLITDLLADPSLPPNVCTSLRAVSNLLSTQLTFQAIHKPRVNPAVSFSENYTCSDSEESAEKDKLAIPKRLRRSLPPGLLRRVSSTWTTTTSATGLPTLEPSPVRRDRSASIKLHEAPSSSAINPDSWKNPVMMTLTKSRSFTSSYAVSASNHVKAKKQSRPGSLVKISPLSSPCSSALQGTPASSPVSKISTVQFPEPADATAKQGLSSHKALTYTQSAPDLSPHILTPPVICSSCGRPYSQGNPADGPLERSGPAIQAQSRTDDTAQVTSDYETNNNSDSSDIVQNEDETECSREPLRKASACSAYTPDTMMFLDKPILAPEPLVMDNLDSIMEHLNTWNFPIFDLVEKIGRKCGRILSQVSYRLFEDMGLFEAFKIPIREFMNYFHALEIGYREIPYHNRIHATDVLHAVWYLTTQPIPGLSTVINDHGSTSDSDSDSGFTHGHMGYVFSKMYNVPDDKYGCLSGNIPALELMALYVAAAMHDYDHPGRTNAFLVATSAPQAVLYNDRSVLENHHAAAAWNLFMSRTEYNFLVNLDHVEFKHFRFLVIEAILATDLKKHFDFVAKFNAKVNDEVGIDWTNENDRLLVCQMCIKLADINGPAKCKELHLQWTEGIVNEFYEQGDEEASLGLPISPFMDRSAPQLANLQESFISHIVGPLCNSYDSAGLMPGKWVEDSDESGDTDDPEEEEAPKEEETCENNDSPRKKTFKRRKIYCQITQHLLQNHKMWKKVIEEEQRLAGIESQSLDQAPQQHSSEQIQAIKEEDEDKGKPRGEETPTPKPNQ

Phosphodiesterase 4A [9] = molecular target: T3, Phosphodiesterase 4A (Sus scrofa, UniProt O77823); assay: Inhibition of phosphodiesterase 4 (PDE4) from porcine liver, range 1.01-1.36; method in brief: as §1
T3 sequence (O77823 whole entry): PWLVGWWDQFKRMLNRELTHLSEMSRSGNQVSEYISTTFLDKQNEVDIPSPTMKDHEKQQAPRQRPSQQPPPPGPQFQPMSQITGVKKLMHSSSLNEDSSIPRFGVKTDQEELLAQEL

[10] = Pharmacokinetic parameter, AUC (area under curve) after 0.3 mg/kg po administration in rats; type: ADME, organism-based; design: dose 0.3 mg/kg, route oral; conditions: rat, in vivo; method in brief: as §2
[11] = Inhibition of phosphodiesterase 1 (PDE1) from porcine adrenal tissue, range 51.1-108; design: species or system Sus scrofa; conditions: in the assay text read “porcine aorta” for “porcine adrenal tissue”; method in brief: as §1
Phosphodiesterase 3A [12] = molecular target: T2, Phosphodiesterase 3A; assay: Inhibition of phosphodiesterase 3 (PDE3) from porcine platelets, range 31.8-60.7
[13] = Inhibition of phosphodiesterase 1 (PDE1) from porcine adrenal tissue; type: tissue-based, Sus scrofa; conditions: in the assay text read “porcine aorta” for “porcine adrenal tissue”; method in brief: as §1
Phosphodiesterase 4A [14] = molecular target: T3, Phosphodiesterase 4A; assay: Inhibition of phosphodiesterase 4 (PDE4) from porcine liver, range 10.4-16.3
Method in brief: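 PDE4 isolated from porcine liver; activity measured by a modified two-step radioisotopic assay. Compounds dissolved in DMSO and diluted in assay buffer to 10^-10 to 10^-6 M, with 1% (v/v) final DMSO. IC50 taken from logarithmic concentration-inhibition curves of at least four points, as the mean of three experiments.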

PDE II [15] = molecular target: T1, PDE II; assay: Inhibition of phosphodiesterase 2 (PDE2) from porcine adrenal
Phosphodiesterase 3A [16] = molecular target: T2, Phosphodiesterase 3A; assay: Inhibition of phosphodiesterase 3 (PDE3) from porcine platelets; method in brief: as §1
Phosphodiesterase 4A [17] = molecular target: T3, Phosphodiesterase 4A; assay: Inhibition of phosphodiesterase 4 (PDE4) from porcine liver; method in brief: as §1
[18] = Inhibition of phosphodiesterase 1 (PDE1) from porcine adrenal tissue, range 26.5-36.7; design: species or system Sus scrofa; conditions: in the assay text read “porcine aorta” for “porcine adrenal tissue”; method in brief: as §1

- EC50 (Sus scrofa): 780 nM
Compound: COc1ccc(CNc2nnc(N3CCC(O)CC3)c3ccc(Cl)cc23)cc1Cl

- EC50 (Sus scrofa): 100 nM
Compound: COc1ccc(CNc2nnc(N3CCN(CCO)CC3)c3ccc(C#N)cc23)cc1Cl

- EC50 (Sus scrofa): 30 nM
Compound: COc1ccc(CNc2nnc(N3CCC(O)CC3)c3ccc([N+](=O)[O-])cc23)cc1Cl

- EC50 (Sus scrofa): 130 nM
Compound: COc1ccc(CNc2nnc(N3CCC(C)(O)CC3)c3ccc(C#N)cc23)cc1Cl

- EC50 (Sus scrofa): 100 nM
Compound: COc1ccc(CNc2nnc(N3CCC(OC)CC3)c3ccc(C#N)cc23)cc1Cl

- EC50 (Sus scrofa): 50 nM
Compound: COc1ccc(CNc2nnc(N3CC[S+]([O-])CC3)c3ccc(C#N)cc23)cc1Cl

- EC50 (Sus scrofa): 120 nM
Compound: COc1ccc(CNc2nnc(N3CCC(O)CC3)c3ccc(C(F)(F)F)cc23)cc1Cl

- IC50 [1]: 26200 nM
- EC50 (Sus scrofa): 13 nM
- IC50 (PDE II [2]): 984 nM
- Tmax [3]: 0.25 h
- Cmax [4]: 25.5 ng/mL
- AUC [5]: 166 ng·h/mL
- half-life [6]: 2.2 h
- bioavailability [7]: 19.5%
- IC50 (Phosphodiesterase 3A [8]): 17500 nM
- IC50 (Phosphodiesterase 4A [9]): 1170 nM
- AUC [10]: 32.4 ng·h/mL
Compound: COc1ccc(CNc2nnc(N3CCC(O)CC3)c3ccc(C#N)cc23)cc1Cl.Cl

- EC50 (Sus scrofa): 30 nM
Compound: COc1ccc(CNc2nnc(N3CCC(CCO)CC3)c3ccc(C#N)cc23)cc1Cl

- EC50 (Sus scrofa): 13 nM
Compound: COc1ccc(CNc2nnc(N3CCC(=O)CC3)c3ccc(C#N)cc23)cc1Cl

- EC50 (Sus scrofa): 130 nM
Compound: COc1ccc(CNc2nnc(N3CC=CCC3)c3ccc(C#N)cc23)cc1Cl

- EC50 (Sus scrofa): 19 nM
Compound: COc1ccc(CNc2nnc(N3CCC(CO)CC3)c3ccc(C#N)cc23)cc1Cl

- EC50 (Sus scrofa): 39 nM
Compound: COc1ccc(CNc2nnc(N3CCCCC3)c3ccc(C#N)cc23)cc1Cl

- EC50 (Sus scrofa): 870 nM
Compound: COc1ccc(CNc2nnc(N3CCNCC3)c3ccc(C#N)cc23)cc1Cl

- EC50 (Sus scrofa): 170 nM
Compound: COc1ccc(CNc2nnc(N3CCC(C(=O)O)CC3)c3ccc(C#N)cc23)cc1Cl

- EC50 (Sus scrofa): 320 nM
Compound: COc1ccc(CNc2nnc(N3CCN(C)CC3)c3ccc(C#N)cc23)cc1Cl

- IC50 [11]: 74500 nM
- IC50 (Phosphodiesterase 3A [12]): 44000 nM
Compound: OCCN(CCO)c1nc(N2CCCCC2)c2nc(N(CCO)CCO)nc(N3CCCCC3)c2n1 [DIPYRIDAMOLE]

- IC50 [13]: > 100000 nM
- IC50 (Phosphodiesterase 4A [14]): 13000 nM
Compound: Cc1[nH]c(=O)c(C#N)cc1-c1ccncc1 [MILRINONE]

- IC50 (PDE II [15]): > 100000 nM
- IC50 [13]: > 100000 nM
- IC50 (Phosphodiesterase 3A [16]): > 100000 nM
- IC50 (Phosphodiesterase 4A [17]): 3630 nM
Compound: COc1ccc(C2CNC(=O)C2)cc1OC1CCCC1 (stereo not drawn) [ROLIPRAM]

- EC50 (Sus scrofa): 38 nM
Compound: CCCc1nn(C)c2c(=O)[nH]c(-c3cc(S(=O)(=O)N4CCN(C)CC4)ccc3OCC)nc12 [SILDENAFIL CITRATE]

- IC50 [18]: 31200 nM
- IC50 (Phosphodiesterase 3A [16]): > 100000 nM
- IC50 (Phosphodiesterase 4A [17]): > 100000 nM
Compound: CCCOc1ccccc1-c1nc2[nH]nnc2c(=O)[nH]1 [ZAPRINAST]
